The values that follow come from ChEMBL document CHEMBL4371006, “Discovery of N-[4-(Quinolin-4-yloxy)phenyl]benzenesulfonamides as Novel AXL Kinase Inhibitors” (J Med Chem, 2018).

Molecules are shown by their SMILES. Calls of active or inactive are those of the source. The rule behind the calls is not given here.

Assay [1] deals with Vascular endothelial growth factor receptor 2 (Homo sapiens) (UniProt P35968). The assay can be described thus: Inhibition of VEGFR2 (unknown origin) using biotinylated peptide as substrate at 10 uM by TR-FRET assay relative to control. On the technique in general: TR-FRET usually uses a lanthanide donor and a delayed reading to cut background.
Assay [2] has the same target. As to the kind of experiment: Inhibition of VEGFR2 (unknown origin) using fluorescence labeled peptide as substrate at 10 uM by IMAP assay relative to control. In outline: (§1)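 IMAP fluorescence-polarization kinase assay at 10 µmol/L compound, run in triplicate by a contract lab. A fluorescently labeled substrate peptide is phosphorylated, then nanoparticles carrying trivalent metal bind the phosphopeptide and slow its rotation. Read-out is fluorescence polarization, expressed as percent inhibition.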

For assay [3], the target named is T1, Hepatocyte growth factor receptor (Homo sapiens, UniProt P08581). As to the kind of experiment: Inhibition of c-MET (unknown origin) using fluorescence labeled peptide as substrate at 10 uM by IMAP assay relative to control. The procedure, abridged:
as §1

Assay [4] addresses Tyrosine-protein kinase ABL1 (Homo sapiens) (UniProt P00519). The assay can be described thus: Inhibition of ABL (unknown origin) using biotinylated peptide as substrate at 10 uM by TR-FRET assay relative to control.
Assay [5] concerns the target Epidermal growth factor receptor (Homo sapiens, UniProt P00533). As to the kind of experiment: Inhibition of wild type EGFR (unknown origin).
Assay [6] addresses T2, Aurora kinase A (Homo sapiens) (UniProt O14965).
T2 sequence (whole entry): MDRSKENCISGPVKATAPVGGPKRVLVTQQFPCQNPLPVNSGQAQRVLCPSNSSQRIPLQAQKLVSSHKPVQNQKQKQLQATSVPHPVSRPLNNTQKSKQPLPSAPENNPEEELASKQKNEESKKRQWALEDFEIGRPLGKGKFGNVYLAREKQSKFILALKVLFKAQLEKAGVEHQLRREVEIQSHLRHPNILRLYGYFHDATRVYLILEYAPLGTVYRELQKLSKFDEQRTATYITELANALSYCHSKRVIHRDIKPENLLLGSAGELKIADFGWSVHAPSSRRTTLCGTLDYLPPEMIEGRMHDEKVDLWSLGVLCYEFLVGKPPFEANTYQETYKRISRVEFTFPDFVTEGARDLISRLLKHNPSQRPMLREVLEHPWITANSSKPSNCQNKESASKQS
As to the kind of experiment: Inhibition of AurA (unknown origin) using fluorescence labeled peptide as substrate at 10 uM by IMAP assay relative to control. In outline: as §1

A short description of assay [7]: Selectivity ratio of compound effect for anti-invasive activity against human MDA-MB-231 cells to IC50 for AXL (unknown origin) phosphorylation.
Assay [8] has as its target Proto-oncogene tyrosine-protein kinase Src (Homo sapiens, UniProt P12931). The assay can be described thus: Inhibition of SRC (unknown origin) using fluorescence labeled peptide as substrate at 10 uM by IMAP assay relative to control. The procedure, abridged: as §1
The target in assay [9] is Platelet-derived growth factor receptor beta (Homo sapiens) (UniProt P09619). The assay can be described thus: Inhibition of PDGFRbeta (unknown origin) using biotinylated peptide as substrate at 10 uM by TR-FRET assay relative to control.
Assay [10] has the same target. The assay can be described thus: Inhibition of PDGFRbeta (unknown origin) using fluorescence labeled peptide as substrate at 10 uM by IMAP assay relative to control. In outline: as §1
Assay [11] concerns the target Angiopoietin-1 receptor (Homo sapiens) (UniProt Q02763). As to the kind of experiment: Inhibition of TIE2 (unknown origin) using biotinylated peptide as substrate at 10 uM by TR-FRET assay relative to control.
Assay [12] addresses T1, Hepatocyte growth factor receptor. The assay can be described thus: Inhibition of c-MET (unknown origin).
Assay [13] concerns the target Tyrosine-protein kinase receptor UFO (Homo sapiens) (UniProt P30530). The assay can be described thus: Inhibition of AXL (unknown origin) using fluorescence labeled peptide as substrate at 10 uM by IMAP assay relative to control. The procedure, abridged:
as §1

In assay [14] the target is T3, Tyrosine-protein kinase receptor UFO (Homo sapiens, UniProt P30530).
T3 sequence (P30530 whole entry): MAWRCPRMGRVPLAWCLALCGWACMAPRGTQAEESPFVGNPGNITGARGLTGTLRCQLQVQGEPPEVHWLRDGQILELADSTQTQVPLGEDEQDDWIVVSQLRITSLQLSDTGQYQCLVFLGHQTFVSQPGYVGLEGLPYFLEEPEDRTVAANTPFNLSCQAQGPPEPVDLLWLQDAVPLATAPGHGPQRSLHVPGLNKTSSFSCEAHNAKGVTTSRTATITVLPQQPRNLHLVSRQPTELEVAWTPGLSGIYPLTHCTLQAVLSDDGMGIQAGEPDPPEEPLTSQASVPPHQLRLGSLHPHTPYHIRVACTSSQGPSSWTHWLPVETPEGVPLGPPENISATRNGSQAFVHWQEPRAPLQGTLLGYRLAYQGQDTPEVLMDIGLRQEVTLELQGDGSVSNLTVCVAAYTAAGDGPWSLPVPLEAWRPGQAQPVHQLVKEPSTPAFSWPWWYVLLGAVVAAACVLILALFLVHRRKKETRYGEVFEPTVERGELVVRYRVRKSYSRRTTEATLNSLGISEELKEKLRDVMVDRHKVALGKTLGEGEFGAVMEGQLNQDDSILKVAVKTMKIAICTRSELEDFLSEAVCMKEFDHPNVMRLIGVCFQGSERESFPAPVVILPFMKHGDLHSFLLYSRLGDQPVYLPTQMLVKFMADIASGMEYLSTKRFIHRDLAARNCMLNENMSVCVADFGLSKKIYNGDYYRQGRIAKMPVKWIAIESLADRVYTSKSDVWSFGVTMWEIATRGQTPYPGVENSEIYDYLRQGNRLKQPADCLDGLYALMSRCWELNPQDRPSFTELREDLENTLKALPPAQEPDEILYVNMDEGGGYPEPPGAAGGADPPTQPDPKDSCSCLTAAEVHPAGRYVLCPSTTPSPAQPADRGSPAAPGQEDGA
The assay can be described thus: Inhibition of AXL (unknown origin).

Assay [15] concerns MDA-MB-231. The assay can be described thus: Antimigratory activity against human MDA-MB-231 cells after 3.5 hrs by microscopy based Boyden chamber assay. As to conditions: MDA-MB-231, 3.5 h. The class given is functional, cell-based. The procedure, abridged: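 Modified Boyden chamber: MDA-MB-231 cells plated in 0.1% FCS medium, migrating through 8 µm pore membrane toward 1% FCS chemoattractant for 3.5 h; transmigrated cells counted microscopically in at least 5 random fields per well.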

Assay [16] concerns MDA-MB-231. As to the kind of experiment: Anti-invasive activity against human MDA-MB-231 cells up to 3 uM after 5 hrs by matrigel assay. Type of assay: functional, cell-based. The procedure, abridged:
(§2)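 MDA-MB-231 cells (7000/well) seeded on polymerized 3 mg/mL Matrigel (set ≥16 h at 37°C) in serum-free medium; inhibitor added at seeding, aggregates forming over 5 h.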

In assay [17] the target is Tyrosine-protein kinase receptor UFO (Homo sapiens) (UniProt P30530). The assay can be described thus: Inhibition of AXL (unknown origin) using biotinylated peptide as substrate at 10 uM by TR-FRET assay relative to control.
The test system of assay [18] is MDA-MB-231. As to the kind of experiment: Antimigratory activity against human MDA-MB-231 cells assessed as inhibition of large cell aggregate formation after 5 hrs by matrigel assay. Type of assay: functional, cell-based. As to conditions: MDA-MB-231, 5 h. The procedure, abridged:
as §2

In assay [19] the target is Mast/stem cell growth factor receptor Kit (Homo sapiens) (UniProt P10721). The assay can be described thus: Inhibition of cKIT (unknown origin) using biotinylated peptide as substrate at 10 uM by TR-FRET assay relative to control.
The target in assay [20] is T2, Aurora kinase A (Homo sapiens). The assay can be described thus: Inhibition of AurA (unknown origin) using biotinylated peptide as substrate at 10 uM by TR-FRET assay relative to control.

Epidermal growth factor receptor, sequence (P00533 whole entry): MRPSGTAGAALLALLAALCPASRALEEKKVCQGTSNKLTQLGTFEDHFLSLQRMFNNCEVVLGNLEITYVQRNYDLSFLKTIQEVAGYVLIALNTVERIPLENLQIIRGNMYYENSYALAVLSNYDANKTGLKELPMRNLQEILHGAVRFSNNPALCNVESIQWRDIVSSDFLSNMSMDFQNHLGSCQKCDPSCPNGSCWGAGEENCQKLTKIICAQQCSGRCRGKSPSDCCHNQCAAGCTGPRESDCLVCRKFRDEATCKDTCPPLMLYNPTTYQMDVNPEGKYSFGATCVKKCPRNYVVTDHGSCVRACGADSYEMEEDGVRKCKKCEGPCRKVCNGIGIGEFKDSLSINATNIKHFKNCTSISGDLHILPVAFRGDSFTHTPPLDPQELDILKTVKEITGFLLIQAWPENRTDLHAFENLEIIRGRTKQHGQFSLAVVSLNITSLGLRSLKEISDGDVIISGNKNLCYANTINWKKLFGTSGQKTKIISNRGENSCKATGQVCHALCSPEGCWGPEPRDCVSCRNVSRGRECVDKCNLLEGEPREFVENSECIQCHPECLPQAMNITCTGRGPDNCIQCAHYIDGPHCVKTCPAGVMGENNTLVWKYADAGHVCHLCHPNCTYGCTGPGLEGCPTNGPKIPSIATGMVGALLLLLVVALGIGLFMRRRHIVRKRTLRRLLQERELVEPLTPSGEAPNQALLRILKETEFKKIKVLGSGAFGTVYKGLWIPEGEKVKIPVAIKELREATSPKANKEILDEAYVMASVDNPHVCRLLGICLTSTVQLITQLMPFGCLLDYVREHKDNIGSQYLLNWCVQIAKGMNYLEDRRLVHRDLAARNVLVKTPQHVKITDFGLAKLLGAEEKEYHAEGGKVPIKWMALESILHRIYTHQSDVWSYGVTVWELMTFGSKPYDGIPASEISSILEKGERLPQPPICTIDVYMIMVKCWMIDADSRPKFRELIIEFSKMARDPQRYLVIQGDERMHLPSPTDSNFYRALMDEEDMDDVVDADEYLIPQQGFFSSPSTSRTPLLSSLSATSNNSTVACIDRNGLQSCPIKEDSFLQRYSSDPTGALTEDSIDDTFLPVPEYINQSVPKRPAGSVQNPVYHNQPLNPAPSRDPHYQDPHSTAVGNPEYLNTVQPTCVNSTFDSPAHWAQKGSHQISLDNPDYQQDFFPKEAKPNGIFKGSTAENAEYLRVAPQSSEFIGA
Proto-oncogene tyrosine-protein kinase Src, sequence (P12931 2-536 limits assumed): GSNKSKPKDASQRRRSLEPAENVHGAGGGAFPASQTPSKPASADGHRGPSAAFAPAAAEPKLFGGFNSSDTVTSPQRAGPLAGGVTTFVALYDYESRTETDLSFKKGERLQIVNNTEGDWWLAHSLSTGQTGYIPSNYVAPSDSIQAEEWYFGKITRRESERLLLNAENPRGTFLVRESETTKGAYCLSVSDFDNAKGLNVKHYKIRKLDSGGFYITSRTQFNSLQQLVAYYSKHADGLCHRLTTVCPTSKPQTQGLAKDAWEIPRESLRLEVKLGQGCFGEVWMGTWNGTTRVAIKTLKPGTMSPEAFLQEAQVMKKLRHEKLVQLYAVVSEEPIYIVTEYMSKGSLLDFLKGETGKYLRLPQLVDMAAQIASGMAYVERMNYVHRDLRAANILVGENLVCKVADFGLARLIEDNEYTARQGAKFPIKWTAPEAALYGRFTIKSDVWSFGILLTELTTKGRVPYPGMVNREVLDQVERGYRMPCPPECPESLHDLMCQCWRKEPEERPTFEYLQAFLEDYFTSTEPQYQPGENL
Mast/stem cell growth factor receptor Kit (Homo sapiens), sequence (P10721 whole entry): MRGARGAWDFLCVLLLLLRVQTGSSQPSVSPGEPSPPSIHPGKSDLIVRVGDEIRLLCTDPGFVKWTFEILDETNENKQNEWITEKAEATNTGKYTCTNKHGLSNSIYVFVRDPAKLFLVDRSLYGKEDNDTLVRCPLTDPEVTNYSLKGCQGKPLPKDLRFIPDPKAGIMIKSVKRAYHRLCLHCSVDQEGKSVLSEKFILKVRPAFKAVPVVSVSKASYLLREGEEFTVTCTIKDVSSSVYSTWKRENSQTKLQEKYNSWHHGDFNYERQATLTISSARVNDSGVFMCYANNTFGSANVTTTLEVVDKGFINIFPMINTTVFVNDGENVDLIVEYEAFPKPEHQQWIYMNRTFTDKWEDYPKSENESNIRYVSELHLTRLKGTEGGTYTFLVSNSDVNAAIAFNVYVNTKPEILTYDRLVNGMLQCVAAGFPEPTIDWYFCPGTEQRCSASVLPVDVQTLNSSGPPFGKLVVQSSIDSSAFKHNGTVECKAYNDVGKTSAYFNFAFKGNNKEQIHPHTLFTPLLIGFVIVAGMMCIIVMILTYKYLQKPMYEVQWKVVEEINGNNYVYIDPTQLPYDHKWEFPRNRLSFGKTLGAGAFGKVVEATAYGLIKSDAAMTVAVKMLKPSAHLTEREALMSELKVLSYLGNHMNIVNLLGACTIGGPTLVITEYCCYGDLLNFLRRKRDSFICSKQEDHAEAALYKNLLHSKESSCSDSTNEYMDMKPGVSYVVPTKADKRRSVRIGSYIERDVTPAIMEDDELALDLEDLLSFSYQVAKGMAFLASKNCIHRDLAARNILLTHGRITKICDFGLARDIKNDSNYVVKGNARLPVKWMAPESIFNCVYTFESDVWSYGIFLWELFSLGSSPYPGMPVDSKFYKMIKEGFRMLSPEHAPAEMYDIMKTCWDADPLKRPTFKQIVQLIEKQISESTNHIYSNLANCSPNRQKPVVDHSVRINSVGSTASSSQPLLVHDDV
Vascular endothelial growth factor receptor 2 (Homo sapiens), sequence (P35968 whole entry): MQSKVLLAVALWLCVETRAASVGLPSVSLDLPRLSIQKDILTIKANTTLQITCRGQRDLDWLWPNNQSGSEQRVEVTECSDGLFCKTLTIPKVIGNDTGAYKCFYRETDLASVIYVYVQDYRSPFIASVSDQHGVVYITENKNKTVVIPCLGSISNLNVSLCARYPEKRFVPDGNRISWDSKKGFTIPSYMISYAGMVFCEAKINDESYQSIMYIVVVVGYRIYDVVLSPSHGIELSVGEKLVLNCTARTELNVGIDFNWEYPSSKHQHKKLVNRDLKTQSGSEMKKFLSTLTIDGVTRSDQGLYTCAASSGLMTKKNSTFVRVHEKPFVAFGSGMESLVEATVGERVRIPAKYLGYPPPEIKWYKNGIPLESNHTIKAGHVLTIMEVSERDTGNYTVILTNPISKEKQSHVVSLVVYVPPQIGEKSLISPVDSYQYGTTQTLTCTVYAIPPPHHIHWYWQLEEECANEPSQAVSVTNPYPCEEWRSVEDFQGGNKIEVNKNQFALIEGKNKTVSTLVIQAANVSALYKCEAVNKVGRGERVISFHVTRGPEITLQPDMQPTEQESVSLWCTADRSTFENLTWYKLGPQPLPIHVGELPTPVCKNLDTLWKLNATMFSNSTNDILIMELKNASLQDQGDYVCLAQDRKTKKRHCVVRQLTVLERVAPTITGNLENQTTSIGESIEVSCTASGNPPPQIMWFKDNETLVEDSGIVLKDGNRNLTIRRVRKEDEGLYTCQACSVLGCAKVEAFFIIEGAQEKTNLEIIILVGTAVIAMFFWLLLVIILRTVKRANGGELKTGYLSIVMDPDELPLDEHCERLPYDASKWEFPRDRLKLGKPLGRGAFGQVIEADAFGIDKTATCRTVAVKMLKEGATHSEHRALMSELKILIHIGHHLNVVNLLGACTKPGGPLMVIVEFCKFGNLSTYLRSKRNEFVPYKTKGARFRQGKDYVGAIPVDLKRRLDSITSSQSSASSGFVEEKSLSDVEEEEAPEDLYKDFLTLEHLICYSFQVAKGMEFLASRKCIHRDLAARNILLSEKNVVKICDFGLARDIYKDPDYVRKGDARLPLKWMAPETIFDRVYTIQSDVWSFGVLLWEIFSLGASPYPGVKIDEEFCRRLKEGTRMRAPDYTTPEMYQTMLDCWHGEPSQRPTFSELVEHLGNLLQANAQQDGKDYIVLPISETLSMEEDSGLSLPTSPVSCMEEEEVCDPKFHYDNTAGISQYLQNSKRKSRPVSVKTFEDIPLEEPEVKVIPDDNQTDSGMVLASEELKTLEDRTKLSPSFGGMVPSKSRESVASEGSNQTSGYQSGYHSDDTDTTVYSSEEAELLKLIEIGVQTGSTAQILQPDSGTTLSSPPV

Consider `COc1cc2c(Oc3ccc(NS(=O)(=O)c4cc(F)ccc4F)cc3F)ccnc2cc1OCCCN1CCN(C)CC1`, for which the Efficacy in assay [1], in assay [2], in [3], in assay [4], in assay [6] and in assay [8] was 83 to 100% each time. For the same molecule, the Efficacy in assay [9], in assay [10], in assay [11], in assay [13], in assay [17] and in assay [19] was 83 to 100% in each case. The Efficacy in assay [20] is 83 to 100%. The IC50 was 149 nM in assay [5]; 358 nM in assay [12]; 27 nM in assay [14]; 2500 nM in [15]; 158 nM in assay [18]. In addition, in assay [7], the Selectivity ratio was 2 - 6. In assay [16], the inhibition result was “Active”.

`COc1cc2c(Oc3ccc(NS(=O)(=O)c4c(F)cccc4F)cc3F)ccnc2cc1OCCCN1CCN(C)CC1`: the Efficacy in [1], in assay [2], in [3], in [4], in assay [6] and in assay [8] was 83 to 100% throughout. The Efficacy in assay [9], in assay [10], in assay [11], in assay [13], in assay [17] and in assay [19] was 83 to 100% in each case. In [20], this molecule displayed an Efficacy of 83 to 100%. Further, the IC50 in assay [5] worked out at 178 nM; in [12], 127 nM; in assay [14] it was 35 nM; in [15] it was 1500 nM; in assay [18], 156 nM. Also, the Selectivity ratio in assay [7] is reported as 2 - 6. In addition, the inhibition result in assay [16] was “Active”.

Consider `COc1cc2c(Oc3ccc(NS(=O)(=O)c4ccccc4C(F)(F)F)cc3F)ccnc2cc1OCCCN1CCN(C)CC1`, for which the Efficacy in assay [1], in [2], in assay [3], in assay [4], in [6] and in assay [8] was 83 to 100% in each case. The Efficacy in assay [9], in assay [10], in [11], in assay [13], in [17] and in [19] was 83 to 100% in each case. Also, the Efficacy in assay [20] lay within 83 to 100%. For the same molecule, the concentration for half-maximal inhibition (IC50) in assay [5] is 281 nM; in [12], 488 nM; in [14], 21 nM; in assay [15] it was 4600 nM; in assay [18], 158 nM. For the same molecule, the Selectivity ratio in assay [7] was 2 - 6. The inhibition entry in assay [16] is “Active”.

On to `COc1cc2c(Oc3ccc(NS(=O)(=O)c4cc(F)ccc4F)cc3F)ccnc2cc1OCCCN1CCCC(C)C1` (stereo not given), for which the Efficacy in assay [1], in assay [2], in assay [3], in [4], in assay [6] and in [8] was 83 to 100% in each case. Moreover, the Efficacy in assay [9], in assay [10], in assay [11], in assay [13], in assay [17] and in assay [19] was 83 to 100% throughout. For the same molecule, the Efficacy in [20] lay within 83 to 100%. Also, the IC50 came to 1130 nM in [5]; 1310 nM in assay [12]; 28 nM in [14]; 3300 nM in [15]; 185 nM in assay [18]. Besides, the Selectivity ratio in assay [7] was 2 - 6. Moreover, the inhibition entry in assay [16] was “Active”.

The term IC50 denotes the midpoint of a concentration-inhibition curve.
